# Laboratory results from ChEMBL document CHEMBL6134769, “Discovery of N-substituted-2-oxoindolin benzoylhydrazines as c-MET/SMO modulators in EGFRi-resistant non-small cell lung cancer” (RSC Med Chem, 2025).
# Key:
# [1] = target: Vascular endothelial growth factor receptor 2 (Homo sapiens) (UniProt P35968); experiment: Inhibition of human N-terminal GST-fused KDR cytoplasmic domain (790 to 1356 (end)residues) expressed in baculovirus expression system at 20 uM measured after 1 hr in presence of peptide substrate and ATP by off-chip mobility shift assay relative to control
# How it was run: (§1)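 Off-chip mobility shift assay. Product and substrate peptides were separated; activity was taken as P/(P+S). Complete reaction was set as 0% inhibition and enzyme-free background as 100%. Run in triplicate, mean ± SD.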
# [2] = target: Tyrosine-protein kinase Lck (Homo sapiens) (UniProt P06239); experiment: Inhibition of human full-length N-terminal GST-fused LCK (1 to 509 (end)residues) expressed in baculovirus expression system at 20 uM measured after 1 hr in presence of peptide substrate and ATP by off-chip mobility shift assay relative to control; how it was run: as §1
# [3] = target: T1, Tyrosine-protein kinase receptor TYRO3 (Homo sapiens) (UniProt Q06418); experiment: Inhibition of human N-terminal GST-fused TYRO3 cytoplasmic domain (453 to 890 (end)residues) expressed in baculovirus expression system at 20 uM measured after 1 hr in presence of peptide substrate and ATP by off-chip mobility shift assay relative to control; how it was run: as §1
# T1 sequence (whole entry): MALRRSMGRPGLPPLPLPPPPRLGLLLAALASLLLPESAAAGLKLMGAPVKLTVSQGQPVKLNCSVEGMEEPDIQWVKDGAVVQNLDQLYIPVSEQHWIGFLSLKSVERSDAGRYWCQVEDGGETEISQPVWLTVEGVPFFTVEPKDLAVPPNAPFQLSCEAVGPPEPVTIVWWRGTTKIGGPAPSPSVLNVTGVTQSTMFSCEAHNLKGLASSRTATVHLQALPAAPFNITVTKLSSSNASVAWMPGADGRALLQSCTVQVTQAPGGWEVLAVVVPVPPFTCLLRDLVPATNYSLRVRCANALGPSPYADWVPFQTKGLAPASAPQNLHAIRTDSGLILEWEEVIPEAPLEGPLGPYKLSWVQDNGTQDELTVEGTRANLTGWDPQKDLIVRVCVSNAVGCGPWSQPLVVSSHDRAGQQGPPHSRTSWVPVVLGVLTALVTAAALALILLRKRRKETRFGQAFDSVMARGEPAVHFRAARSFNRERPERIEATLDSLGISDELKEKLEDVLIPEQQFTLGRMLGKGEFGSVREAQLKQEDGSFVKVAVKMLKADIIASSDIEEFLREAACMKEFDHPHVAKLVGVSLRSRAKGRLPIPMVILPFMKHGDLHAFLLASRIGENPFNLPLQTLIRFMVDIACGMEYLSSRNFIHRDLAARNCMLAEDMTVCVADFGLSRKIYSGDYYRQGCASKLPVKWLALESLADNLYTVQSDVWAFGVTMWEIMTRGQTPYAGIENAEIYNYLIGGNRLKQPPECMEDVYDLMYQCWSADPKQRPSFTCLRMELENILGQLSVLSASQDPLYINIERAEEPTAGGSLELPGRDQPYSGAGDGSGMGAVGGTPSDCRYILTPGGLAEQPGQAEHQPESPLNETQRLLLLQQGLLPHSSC
# [4] = Antiproliferative activity against human HCC827 Gefitinib-resistant (GR) cells assessed as reduction in cell viability measured after 72 hrs by MTS assay
# [5] = target: Tyrosine-protein kinase CSK (Homo sapiens) (UniProt P41240); experiment: Inhibition of human full-length N-terminal GST-fused CSK (1 to 450 (end)residues) expressed in baculovirus expression system at 20 uM measured after 1 hr in presence of peptide substrate and ATP by off-chip mobility shift assay relative to control; how it was run: as §1
# [6] = Induction of apoptosis in human PC9-OR cells assessed as early apoptotic cells at 20 uM measured after 24 hrs by Annexin V-[…]propidium iodide staining based flow cytometry relative to control; format: functional
# How it was run: (§2)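 Resistant cells were seeded at 500.000 per dish and treated the next day for 24 h at 20 μM. Cells were harvested, washed in PBS, and stained with annexin V-Alexa 488 and PI, then analysed by flow cytometry. Early apoptotic cells were scored as annexin+/PI−, late apoptotic/necrotic cells as annexin+/PI+.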
# [7] = Induction of apoptosis in human HCC827 Gefitinib-resistant (GR) cells assessed as late apoptotic/necrotic cells at 20 uM measured after 24 hrs by Annexin V-[…]propidium iodide staining based flow cytometry relative to control; format: functional, HCC827 Gefitinib-resistant (GR) cell; how it was run: as §2
# Sequence of Vascular endothelial growth factor receptor 2 (Homo sapiens) (P35968 whole entry, the tested form may be a part): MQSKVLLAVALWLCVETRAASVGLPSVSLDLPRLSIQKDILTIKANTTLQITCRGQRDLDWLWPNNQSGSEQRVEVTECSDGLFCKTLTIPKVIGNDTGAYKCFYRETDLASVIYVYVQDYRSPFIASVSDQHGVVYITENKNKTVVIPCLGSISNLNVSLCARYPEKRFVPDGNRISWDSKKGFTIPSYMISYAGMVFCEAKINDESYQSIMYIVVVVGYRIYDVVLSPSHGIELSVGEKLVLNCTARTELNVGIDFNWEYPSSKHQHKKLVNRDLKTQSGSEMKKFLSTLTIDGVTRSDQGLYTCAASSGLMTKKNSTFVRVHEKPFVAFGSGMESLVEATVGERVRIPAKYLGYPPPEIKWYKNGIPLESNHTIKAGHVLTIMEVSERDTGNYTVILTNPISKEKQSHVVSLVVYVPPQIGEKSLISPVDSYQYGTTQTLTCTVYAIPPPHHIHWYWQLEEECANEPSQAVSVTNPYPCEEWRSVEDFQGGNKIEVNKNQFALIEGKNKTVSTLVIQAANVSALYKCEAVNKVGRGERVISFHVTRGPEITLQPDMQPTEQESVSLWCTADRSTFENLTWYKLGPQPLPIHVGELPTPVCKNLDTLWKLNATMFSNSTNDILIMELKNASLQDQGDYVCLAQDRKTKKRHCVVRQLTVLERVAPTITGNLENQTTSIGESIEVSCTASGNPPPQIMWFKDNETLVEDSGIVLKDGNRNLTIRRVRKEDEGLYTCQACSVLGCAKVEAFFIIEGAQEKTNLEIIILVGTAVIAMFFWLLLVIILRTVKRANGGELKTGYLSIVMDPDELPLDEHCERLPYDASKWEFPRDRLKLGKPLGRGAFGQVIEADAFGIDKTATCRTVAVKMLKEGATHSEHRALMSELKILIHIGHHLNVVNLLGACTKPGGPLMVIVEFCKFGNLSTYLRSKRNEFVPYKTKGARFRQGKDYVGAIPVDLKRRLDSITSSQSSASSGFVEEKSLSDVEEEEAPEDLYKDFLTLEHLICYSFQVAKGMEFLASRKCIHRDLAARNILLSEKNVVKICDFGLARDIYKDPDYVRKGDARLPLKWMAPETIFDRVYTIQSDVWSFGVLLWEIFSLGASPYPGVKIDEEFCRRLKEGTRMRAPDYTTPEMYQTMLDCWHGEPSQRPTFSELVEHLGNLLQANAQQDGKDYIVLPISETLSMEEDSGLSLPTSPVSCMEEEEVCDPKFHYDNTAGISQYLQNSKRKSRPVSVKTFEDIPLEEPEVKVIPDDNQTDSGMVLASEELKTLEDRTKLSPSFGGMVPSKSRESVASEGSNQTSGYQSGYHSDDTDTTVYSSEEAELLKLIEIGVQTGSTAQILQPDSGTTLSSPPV
# Sequence of Tyrosine-protein kinase Lck (Homo sapiens) (P06239 2-509 limits assumed): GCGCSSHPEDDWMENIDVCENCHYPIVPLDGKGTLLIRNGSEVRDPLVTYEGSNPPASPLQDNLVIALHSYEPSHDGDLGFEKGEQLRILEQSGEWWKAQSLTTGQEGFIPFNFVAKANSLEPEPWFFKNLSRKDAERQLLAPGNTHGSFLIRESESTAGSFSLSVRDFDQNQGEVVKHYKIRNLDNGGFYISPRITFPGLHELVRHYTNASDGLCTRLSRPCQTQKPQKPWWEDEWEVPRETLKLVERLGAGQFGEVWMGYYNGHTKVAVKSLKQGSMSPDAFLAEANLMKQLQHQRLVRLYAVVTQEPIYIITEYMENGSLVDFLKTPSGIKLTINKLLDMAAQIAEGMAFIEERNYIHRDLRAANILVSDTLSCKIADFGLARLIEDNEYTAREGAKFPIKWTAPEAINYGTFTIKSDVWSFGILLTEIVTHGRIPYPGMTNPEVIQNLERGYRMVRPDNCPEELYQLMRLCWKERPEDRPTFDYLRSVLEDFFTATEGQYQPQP
# Sequence of Tyrosine-protein kinase CSK (Homo sapiens) (P41240 2-450 limits assumed): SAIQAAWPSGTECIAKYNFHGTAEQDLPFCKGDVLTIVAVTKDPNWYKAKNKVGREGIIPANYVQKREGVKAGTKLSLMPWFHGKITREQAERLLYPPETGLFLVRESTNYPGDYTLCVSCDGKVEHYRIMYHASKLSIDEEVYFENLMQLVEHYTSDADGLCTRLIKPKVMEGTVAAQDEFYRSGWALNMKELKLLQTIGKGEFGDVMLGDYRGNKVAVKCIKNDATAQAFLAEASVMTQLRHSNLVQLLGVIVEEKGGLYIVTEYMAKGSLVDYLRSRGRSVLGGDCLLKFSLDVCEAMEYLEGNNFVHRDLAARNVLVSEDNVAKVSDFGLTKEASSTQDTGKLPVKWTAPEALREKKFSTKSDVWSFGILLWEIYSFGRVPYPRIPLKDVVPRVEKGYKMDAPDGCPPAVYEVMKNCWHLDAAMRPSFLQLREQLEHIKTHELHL
inhibition [1] [%],inhibition [2] [%],inhibition [3] [%],inhibition [5] [%],Compound,IC50 [4] [µM],Activity [6] [%],Activity [7] [%]
66.6,71.5,51.3,82.1,Cc1ccc(NC(=O)CN2C(=O)/C(=N\NC(=O)c3cc(Br)ccc3O)c3ccc(Cl)cc32)cc1,5.16,–,–
63.5,69.3,39.3,86.1,Cc1ccc(NC(=O)CN2C(=O)/C(=N\NC(=O)c3cc(Br)ccc3O)c3ccc(Br)cc32)cc1,4.34,57.5,90.8
81.4,84.8,48.5,93.5,Cc1ccc(NC(=O)CN2C(=O)/C(=N\NC(=O)c3cc(Br)ccc3O)c3ccccc32)cc1,10.7,75.5,96.2
61.2,66.8,46.4,82.9,O=C(CN1C(=O)/C(=N\NC(=O)c2cc(Br)ccc2O)c2c(Br)cccc21)Nc1ccc([N+](=O)[O-])cc1,3.52,–,–
